A selection: hits, their analogues and other compounds. The true share with any hit is near 1.3%.
CAL PDZ FP-1: untagged CAL PDZ binding inhibitors, primary screen, biochemical, fluorescence polarization, HTS; Golgi-associated PDZ and coiled-coil motif-containing protein (Homo sapiens), Q9HD26; purified CAL PDZ, TMR-peptide fluorescence polarization, 1 h; inhibition, % at 24.9 µM; hit rate 0.92% among 300,000; AID 602252, 2012;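 active means mean inhibition of at least 30% with at least half of replicates also reaching 30%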
Cardiac RTF inh: cardiac RTF calcium sensitivity inhibitors, primary screen, biochemical, IANBD-TnC fluorescence, EC70 calcium | IANBD-labeled cardiac RTF, Ca2+ fluorescence | AID 493244, 2011 | hit rate 0.12% among 340,000 | inhibition, % at 7.15 µM;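 active means inhibition above the mean inhibition of all tested compounds plus 3 SD, cut at about 17% in these data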;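 further: assay run at fixed EC70 calcium of 1.6 mM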
RTF Ca sens act: cardiac RTF calcium sensitivity activators, primary screen, biochemical, IANBD-TnC fluorescence, EC20 calcium; Troponin I, cardiac muscle (Homo sapiens) + Troponin T, cardiac muscle (Homo sapiens) + …; IANBD-labeled TnC RTF fluorescence at EC20 calcium; 0% EC20 calcium, 100% full calcium; activation, % at 7.2 µM; hit rate 0.24% among 340,000; AID 493008, 2010;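 active means activation above the mean over all tested compounds plus 3 SD, cut at about 30% in these data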;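 further: rise in fluorescence read as greater calcium sensitivity of cardiac thin filaments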
C-LANA FP: inhibitors of KSHV C-LANA binding to DNA, primary screen, biochemical, fluorescence polarization, FAM-LBS DNA, MBP-C-LANA, single point | Kaposi's sarcoma herpesvirus LANA C-terminal domain (residues 932-1162) DNA binding | inhibition, % at 9 µM | hit rate 0.078% among 340,000;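 active means highest replicate inhibition at or above 60% at 9 µM, even if other replicates fall short; inactive means all replicates below 60% inhibition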
CAL PDZ FP-2: CAL PDZ peptide-binding inhibitors, primary screen, biochemical, fluorescence polarization, Cer-tagged CAL PDZ, HTS | Golgi-associated PDZ and coiled-coil motif-containing protein (Homo sapiens), Q9HD26 | purified CAL PDZ, TMR-peptide fluorescence polarization, 1 h | inhibition, % at 20 µM | hit rate 0.02% among 330,000 | AID 504414, 2011;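 active means highest replicate inhibition of at least 40%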
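Read-out basis: mP drop reported as inhibition | Assay system: Tagged CAL PDZ protein CerCALP, purified | Benchmarks: Unlabelled peptide for full inhibition, DMSO wells as neutral | Schedule: 1 h incubation at room temperature before polarization reading | Buffer or medium: Sodium phosphate/NaCl buffer pH 7.4 with TCEP, IgG, Thesit | Doses: Single point, 20 µM | Measured by: Fluorescence polarization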
Keap1-Nrf2 PPI: Keap1-Nrf2 protein-protein interaction inhibitors, primary screen, biochemical, fluorescence polarization, single point; AID 504523, 2011; inhibition, % at 9.4 µM; hit rate 0.15% among 340,000; Keap1 Kelch-Nrf2 peptide fluorescence polarization, 1536-well; in the data active means inhibition above about 12%;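 further: human Keap1 Kelch domain with fluorescein labeled Nrf2 9mer peptide probe; higher means more block of Keap1 binding to Nrf2 peptide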
Target sequence (Q14145 whole entry, looked up, the tested form may be a part): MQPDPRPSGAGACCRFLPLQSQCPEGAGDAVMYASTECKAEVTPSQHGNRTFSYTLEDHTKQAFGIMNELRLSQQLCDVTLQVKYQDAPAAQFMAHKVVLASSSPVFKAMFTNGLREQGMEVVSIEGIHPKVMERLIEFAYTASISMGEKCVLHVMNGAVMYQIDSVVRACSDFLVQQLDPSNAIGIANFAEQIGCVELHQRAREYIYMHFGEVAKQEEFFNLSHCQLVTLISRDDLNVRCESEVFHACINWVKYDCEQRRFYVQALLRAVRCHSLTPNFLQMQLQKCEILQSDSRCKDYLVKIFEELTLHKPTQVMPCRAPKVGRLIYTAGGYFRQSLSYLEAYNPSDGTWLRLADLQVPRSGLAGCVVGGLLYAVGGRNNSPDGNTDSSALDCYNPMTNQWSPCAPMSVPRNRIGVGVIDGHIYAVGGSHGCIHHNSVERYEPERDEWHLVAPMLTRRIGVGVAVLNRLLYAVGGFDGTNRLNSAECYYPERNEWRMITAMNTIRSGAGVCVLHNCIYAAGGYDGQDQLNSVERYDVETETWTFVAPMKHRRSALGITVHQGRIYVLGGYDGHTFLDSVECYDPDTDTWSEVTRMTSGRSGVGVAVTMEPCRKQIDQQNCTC
Of the large screens only hits and unclear results are named; the others gave an inactive call.

COC(=O)c1cc(C(=O)c2ccc(Cl)cc2)n2c(=O)/c(=C\N(C)C)sc12	none
CC(NC(=O)/C(C#N)=C/c1ccc([N+](=O)[O-])o1)c1ccccc1 (centres undefined)	none
O=C(O)Cc1sc(-c2ccc(Cl)cc2)nc1-c1ccccc1	CAL PDZ FP-1 54.3
C=CCc1cccc(/C=N/NC(=O)c2ccc3nc[nH]c3c2)c1O	none
Cc1noc(C)c1COc1ccc(C(=O)N2CCN(S(=O)(=O)c3ccc(Cl)cc3)CC2)cc1	CAL PDZ FP-1 39
O=C(C(c1ccccc1)c1ccccc1)N1CCN(Cc2ccccn2)CC1	CAL PDZ FP-1 31
Cc1[nH]nc(Nc2ccccc2)c1[N+](=O)[O-]	none
CCOC(=O)C1=C(C)NC(C)=C(C(=O)OCC)C1c1ccco1	none (no result: CAL PDZ FP-1)
CC(C)CNC(=S)NC1CCCC1	CAL PDZ FP-1 140 (no result: CAL PDZ FP-2)
COc1ccc(C2c3ccc(O)cc3Oc3ncn(CCN4CCOCC4)c(=N)c32)cc1 (centres undefined)	none
Cc1cc(NC(=O)C(C)SCC(=O)Nc2ccccc2OC(F)F)no1 (centres undefined)	none
Cc1ccc(NC(=O)CN(C)C(=O)c2cc(-c3ccccc3)nn2-c2ccccc2)cc1	none
CC1=[N+](C)N(c2ccccc2)C(=O)C1N=C/C=C/c1ccccc1 (centres undefined)	C-LANA FP 71 (no result: CAL PDZ FP-1)
COc1ccc(C(=O)NC2CC3CCCC(C2)N3Cc2ccccc2)cc1 (centres undefined)	none
O=C(CCS(=O)(=O)Cc1ccccc1F)NCCc1ccc(Cl)cc1	none
CCOc1ccccc1C(=O)NCC(=O)OCC(=O)N1CCCC1	CAL PDZ FP-1 44
CCC(=O)N1CN(S(=O)(=O)c2ccc(C)cc2)CC1C (centres undefined)	CAL PDZ FP-1 42
CCCC1OC23CCCCC2C(C#N)(C(=N)O3)C1(C#N)C#N (centres undefined)	none
Cn1c(=O)c2nc(Cl)c(-c3ccccc3)nc2n(C)c1=O	none
COc1ccc(-c2csc(N3C(=O)CNC3=S)n2)cc1	CAL PDZ FP-1 67
Cc1ccc(Cn2c(=O)n(CCC(=O)NCc3ccc4c(c3)OCO4)c(=O)c3ccccc32)cc1	CAL PDZ FP-1 66.2
CC(OC(=O)c1cc(S(=O)(=O)N2CCOCC2)ccc1Br)C(=O)N1CCOCC1 (centres undefined)	CAL PDZ FP-1 43
O=C(Nc1ccc2c(c1)CCC2)c1ccccc1Br	none
COc1ccc(C)cc1NC(=O)Nc1ccc(Br)cn1	CAL PDZ FP-1 46
COc1cccc(CN(C)C(=O)CN2C(=O)NC(c3ccccc3)(c3ccccc3)C2=O)c1	CAL PDZ FP-1 79.0
O=C(NC1CCCCC1)N1CCN(c2nc(-c3ccccc3)cs2)CC1	CAL PDZ FP-1 58.8
N=c1c2c(ncn1CCCO)Oc1cc(O)ccc1C2c1ccccc1 (centres undefined)	CAL PDZ FP-1 39
COc1ccc(Nc2nc(-c3cccs3)nc3ccccc23)c(OC)c1	none
Nc1c(N(CCC2=CCCCC2)C(=O)CCCOc2ccccc2)c(=O)[nH]c(=O)n1Cc1ccccc1	CAL PDZ FP-1 49
CNc1ncnc2c1ncn2[C@@H]1O[C@H](CO)[C@@H](O)[C@H]1O	none
Cc1ccc(S(=O)(=O)N2CCCCC2)cc1NC(=O)c1cc(=O)[nH]c2ccccc12	none
Cc1cccc(-c2nnc(SCC(=O)NC3CCCC3)o2)c1	CAL PDZ FP-1 86
O=C(Nc1ccc2c(c1)OCO2)c1cnc(Cl)c(Cl)c1	none
COc1ccc(-n2nc(C(=O)NCC(=O)N3CCN(c4ccccn4)CC3)c3ccccc3c2=O)c(OC)c1	CAL PDZ FP-1 43
CCOC(=O)c1cc(S(=O)(=O)N2CCN(c3ccccc3OC)CC2)cn1C	none
O=C(COc1ccccc1)NCc1n[nH]c(=S)n1-c1ccccc1	none
NC(=O)C1CCN(CC(=O)Nc2cc(S(=O)(=O)N3CCOCC3)ccc2N2CCCC2)CC1	none (no result: CAL PDZ FP-1)
